In publication PMC5489371 (Leukemia & lymphoma, 2017):

Columns and labels:
[1] = tested on: patients treated with single agent panobinostat; details: cited from earlier work
[2] = tested on: patients with relapsed hematologic malignancies; test: Response assessment, all 27 patients; type: in vivo, human; details: 95% CI: 53.7 – 88.8
Method in brief: (§1)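 Open-label, single-centre, first-in-human 3+3 dose-escalation trial. Adults with relapsed or refractory CLL, Hodgkin or non-Hodgkin lymphoma (WHO 2008) or MM (IMWG criteria) had to have had at least one prior therapy; MM patients had prior immunomodulatory agent and proteasome inhibitor. Test compound was given orally Mon/Wed/Fri for three weeks of each 28-day cycle at 20, 40, 50 or 70 mg, until unacceptable toxicity or progression.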

QTc measurement = type: in vivo, human
[3] = tested on: MM cell lines (U266, H929, RPMI 8226, ARH-77, and IM-9); details: MM cell lines and primary MM cells; cited from earlier work
[4] = tested on: patients with relapsed hematologic malignancies; test: Phase 1 dose escalation trial of single-agent AR-42: safety and tolerability; type: in vivo, human
soluble CD44 (sCD44) = test: ELISA for soluble CD44 in serum of MM patients; type: in vivo, human
Method in brief: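 Serum from relapsed multiple myeloma patients was collected at baseline before dosing and on cycle 1 day 15. Soluble human CD44 was measured by ELISA following the kit manufacturer's protocol. Patients took the oral HDAC inhibitor Monday, Wednesday and Friday for three weeks, then one week off, in 28-day cycles.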

[5] = tested on: patients with relapsed MM; test: Response assessment, multiple myeloma patients; type: in vivo, human
Method in brief: as §1

[6] = Pharmacokinetic analysis of AR-42 in patient plasma; type: in vivo, human
[7] = tested on: patients with relapsed lymphoma; test: Response assessment, lymphoma patients; type: in vivo, human
Method in brief: as §1

[8] = between the 20 and 40 mg dose levels
[9] = between the 40 and 50 mg dose levels

Cc1[nH]c2ccccc2c1CCNCc1ccc(/C=C/C(=O)NO)cc1 [panobinostat]
patients with fatigue [1]: 47.4%

AR-42
patients with stable disease for between 1 and 3 cycles [2]: 20 of 27
QTc prolongation, highest grade (QTc measurement; all 27 patients, not associated with cardiac events or dose reductions): ≤ 1 grade
mean maximum QTc change (QTc measurement; all patients, range 10 – 60, standard deviation 14.5): 27.4
potency in comparison to vorinostat [3]: four- to seven-fold more potent
dose-limiting toxicities (DLTs) ([4]; in vivo): no DLTs were evident
grade 3 or 4 fatigue ([4]; in vivo): no patient suffered grade 3 or 4 fatigue
patients requiring hospitalization ([4]; in vivo): seven
patients requiring temporary holds of study treatment ([4]; in vivo): seven
patients with SAEs possibly, probably, or likely related to AR-42 ([4]; in vivo): five
patients with neutropenia (grade 1 – 3) ([4]; in vivo): 11 patients
patients with neutropenia (grade 1 – 4) ([4]; in vivo): 12 patients
maximum tolerated dose (MTD) ([4]; oral, three times weekly (M-W-F) for three weeks of a 28-day cycle): 40 mg
reduction of sCD44, mean difference (soluble CD44 (sCD44); 10 MM patients, 95% CI: 3.19–32.72, paired t-test, p=0.0022): 17.95
MM patients with decreased sCD44 levels (soluble CD44 (sCD44); baseline vs cycle 1 day 15): nine
MM patients in whom CD44 decreased more than 20% by day 15 (soluble CD44 (sCD44); cycle 1 day 15): four
Cycles of Treatment ([5]; MM patient ID 1, 20 mg (1a)): 1 cycles
Cycles of Treatment ([5]; MM patient ID 4, 40 mg (2a)): 3 cycles
Cycles of Treatment ([5]; MM patient ID 5, 40 mg (2a)): 18 cycles
Cycles of Treatment ([5]; MM patient ID 6, 40 mg (2a)): 3 cycles
Cycles of Treatment ([5]; MM patient ID 7, 40 mg (1b)): 3 cycles
Cycles of Treatment ([5]; MM patient ID 8, 40 mg (1b)): 1 cycles
Cycles of Treatment ([5]; MM patient ID 10, 50 mg (2b)): 1 cycles
Cycles of Treatment ([5]; MM patient ID 11, 50 mg (2b)): 1 cycles
Cycles of Treatment ([5]; MM patient ID 12, 50 mg (2b)): 1 cycles
Cycles of Treatment ([5]; MM patient ID 13, 50 mg (2b)): 3 cycles
Cycles of Treatment ([5]; MM patient ID 17, 70 mg (3b)): 5 cycles
Cycles of Treatment ([5]; MM patient ID 20, 40 mg (4b)): 2 cycles
Cycles of Treatment ([5]; MM patient ID 21, 40 mg (4b)): 1 cycles
Cycles of Treatment ([5]; MM patient ID 22, 40 mg (4b)): 2 cycles
Cycles of Treatment ([5]; MM patient ID 25, 40 mg (4b)): 2 cycles
Cycles of Treatment ([5]; MM patient ID 26, 40 mg (4b)): 1 cycles
Cycles of Treatment ([5]; MM patient ID 27, 40 mg (4b)): 3 cycles
duration of disease control, one patient with MM ([5]; human, in vivo): 19 months
MM patients who progressed during the first cycle ([5]; of 17 MM patients): four
peak concentration (geometric mean, %CV) ([6]; 20 mg oral, day 19, plasma): 0.335 (65.6) μM
peak concentration (geometric mean, %CV) ([6]; 20 mg oral, day one, plasma): 0.383 (56.2) μM
peak concentration (geometric mean, %CV) ([6]; 40 mg oral, day 19, plasma): 0.830 (27.9) μM
peak concentration (geometric mean, %CV) ([6]; 40 mg oral, day one, plasma): 0.794 (23.8) μM
peak concentration (geometric mean, %CV) ([6]; 50 mg oral, day one, plasma): 1.60 (37.5) μM
fold increase in mean day one AUC0-∞ [6, 8]: 1.9 fold
fold increase in mean day one Cmax [6, 8]: 2.1 fold
fold increase in mean day one AUC0-∞ [6, 9]: 1.7 fold
fold increase in mean day one Cmax [6, 9]: 2.0 fold
duration of disease control, one patient with mantle cell lymphoma ([7]; ongoing): 27 months
best response in patients with relapsed lymphoma ([7]; ten patients): stable disease
